This note sets out measurements from ChEMBL document CHEMBL3046169, “Synthesis and bioactivity study of 2-acylamino-substituted N'-benzylbenzohydrazide derivatives” (2012).

What all share (format): functional
One assay deals with Plutella xylostella. Kind of assay: Pesticidal activity against Plutella xylostella (diamondback moth) second-instar larvae grown on cruciferous vegetables leaves leaves as pest mortality at 600 mg/L measured 48 hr post compound exposure. Summed up: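 Over 20 second-instar larvae on cruciferous vegetable leaves dipped 5 s in compound diluted in distilled water containing 0.05% Triton X-100, excess liquid removed. Kept in illumination box at 25 ± 1 °C; mortality recorded 48 h after treatment. Each test in triplicate.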

Another assay deals with Aphis gossypii. Description: Pesticidal activity against Aphis gossypii (cotton aphid) third-instar nymphae grown on tender Hibiscus syriacus leaves assessed as pest mortality at 600 mg/L measured 24 hr post compound exposure. To be noted: in Hibiscus syriacus. Summed up: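 Leaf-dip bioassay: over 30 healthy apterous third-instar nymphs on tender Hibiscus syriacus leaves dipped 5 s in compound diluted in distilled water with 0.05% Triton X-100, excess fluid removed. Held in illumination box at 25 ± 1 °C; mortality scored after 24 h. Tests in triplicate.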

For the next assay, the system named is Tetranychus cinnabarinus. Description: Pesticidal activity against Tetranychus cinnabarinus (carmine spider mite) third- instar larvae grown on Phaseolus vulgaris leaves assessed as pest mortality at 600 mg/L measured 48 hr post compound exposure. The method, boiled down:
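More than 20 third-instar mite larvae on Phaseolus vulgaris leaves dipped 5 s in compound solutions (water with 0.05% Triton X-100), excess liquor removed. Larvae held at 25 ± 1 °C in illumination box; mortality read at 48 h. Primary screen at 600 mg L⁻¹, follow-up at 400, 200, 100, 50 and 25 mg L⁻¹ with LC50 calculated. Triplicate tests.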

For `Cc1cc(Cl)cc(C(=O)NNCc2ccc(Cl)nc2)c1NC(=O)C(C)(C)CCl`, the mortality (usually the percentage killed) at 600 µg/mL amounted to 16% with Plutella xylostella, 30.6% in the assay with Aphis gossypii and 47.1% in the assay with Tetranychus cinnabarinus.
Turning to `Cc1cc(Cl)cc(C(=O)NNCc2ccc(Cl)cc2Cl)c1NC(=O)C(C)(C)CCl`, the mortality at 600 µg/mL with Aphis gossypii came out at 42.3%; in the assay on Tetranychus cinnabarinus, 73.8%.
Take `Cc1cccc(C(=O)NNCc2ccc(Cl)cc2Cl)c1NC(=O)C(C)(C)C`: the mortality at 600 µg/mL was 50% in the assay with Plutella xylostella, 89.4% in the assay on Aphis gossypii and 52.9% with Tetranychus cinnabarinus.
As to `Cc1cc(Br)cc(C(=O)NNCc2ccccc2Cl)c1NC(=O)C(C)(C)C`, the mortality at 600 µg/mL stood at 64% in the assay with Plutella xylostella, 49.1% in the assay on Aphis gossypii and 40.1% in the assay on Tetranychus cinnabarinus.
For `Cc1cc(Cl)cc(C(=O)NNCc2ccccc2)c1NC(=O)C(C)(C)C` the same measures were 34%, 52.4% and 92.5%.
For `Cc1cccc(C(=O)NNCc2ccccc2Cl)c1NC(=O)C(C)(C)CCl`, the figures for the mortality at 600 µg/mL with Plutella xylostella, in the assay with Aphis gossypii and in the assay with Tetranychus cinnabarinus were 22%, 68.8% and 46.7%, respectively.
On the same counts, the results for `Cc1cc(Br)cc(C(=O)NNCc2ccccc2Cl)c1NC(=O)CC(C)(C)C` are 76%, 88% and 11.6%.
On the same counts, the results for `Cc1cc(Cl)cc(C(=O)NNCc2ccc(Cl)cc2Cl)c1NC(=O)CC(C)(C)C` are 88%, 62% and 88.8%.
For `Cc1cccc(C(=O)NNCc2ccc(Cl)nc2)c1NC(=O)CC(C)(C)C` the same measures were 100%, 65.5% and 19.3%.
For `Cc1cc(Br)cc(C(=O)NNCc2ccccc2)c1NC(=O)CC(C)(C)C`, the mortality at 600 µg/mL in the assay on Plutella xylostella turned out to be 22%; in the assay on Aphis gossypii, 96.6%; with Tetranychus cinnabarinus it was 78.1%.
`Cc1cc(Cl)cc(C(=O)NNCc2cccc(C(F)(F)F)c2)c1NC(=O)C(C)(C)C`: the mortality at 600 µg/mL with Plutella xylostella is 40%; in the assay on Aphis gossypii it was 68.3%; with Tetranychus cinnabarinus, 8.6%.
On the same counts, the results for `CC(C)(C)C(=O)Nc1ccc(Cl)cc1C(=O)NNCc1cccc(C(F)(F)F)c1` are 28%, 28.9% and 73.8%.
In the case of `Cc1cc(Br)cc(C(=O)NNCc2ccc(Cl)nc2)c1NC(=O)CC(C)(C)C`, the mortality at 600 µg/mL came to 40% with Plutella xylostella, 25.9% in the assay with Aphis gossypii and 23.4% in the assay on Tetranychus cinnabarinus.
For `Cc1cc(Cl)cc(C(=O)NNCc2ccc(Cl)cc2Cl)c1NC(=O)C(C)(C)C`, the results for the mortality at 600 µg/mL in the assay with Plutella xylostella, in the assay on Aphis gossypii and in the assay on Tetranychus cinnabarinus were 64%, 77.8% and 69%, respectively.
Take `Cc1cc(Cl)cc(C(=O)NNCc2ccccc2F)c1NC(=O)C(C)(C)C`: the mortality at 600 µg/mL in the assay on Plutella xylostella is 76%; in the assay on Aphis gossypii, 38.9%; in the assay on Tetranychus cinnabarinus, 80.5%.
`Cc1cccc(C(=O)NNCc2ccccc2)c1NC(=O)C(C)(C)CCl`: the mortality at 600 µg/mL worked out at 52% with Plutella xylostella, 95.6% with Aphis gossypii and 79.3% with Tetranychus cinnabarinus.
As for `Cc1cc(Br)cc(C(=O)NNCc2cccc(C(F)(F)F)c2)c1NC(=O)C(C)(C)CCl`, the mortality at 600 µg/mL is 52% with Plutella xylostella, 78.6% with Aphis gossypii and 72.7% in the assay on Tetranychus cinnabarinus.
`Cc1cc(Br)cc(C(=O)NNCc2ccc(Cl)cc2Cl)c1NC(=O)C(C)(C)C`: the mortality at 600 µg/mL in the assay with Plutella xylostella was determined as 34%; in the assay on Aphis gossypii it was 90.2%; with Tetranychus cinnabarinus it was 77%.
Regarding `Cc1cc(Cl)cc(C(=O)NNCc2ccccc2Cl)c1NC(=O)C(C)(C)CCl`, the mortality at 600 µg/mL was found to be 64% in the assay on Plutella xylostella, 14.5% with Aphis gossypii and 11% in the assay on Tetranychus cinnabarinus.
With `CC(C)(C)C(=O)Nc1ccc(Cl)cc1C(=O)NNCc1ccc(F)cc1`, the mortality at 600 µg/mL is 91.3% in the assay on Aphis gossypii and 73.8% in the assay with Tetranychus cinnabarinus.
